Measurements published in ChEMBL document CHEMBL2390929, “New nitric oxide donating 1,2,4-triazole/oxime hybrids: synthesis, investigation of anti-inflammatory, ulceroginic liability and antiproliferative activities” (Bioorg Med Chem, 2013).

Assays:
SW-620 = assay: Cytotoxicity against human SW620 cells assessed as cell growth at 10^-5 M after 48 hrs by SRB assay; assay type: functional; details: SW-620, 48 h, read-out: Activity
In short: (§1)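 NCI-60 one-dose screen across nine tumour subpanels. Each agent added once at 10^-5 M, cultures incubated 48 h. Endpoint is sulforhodamine B protein staining read spectrophotometrically. Output is percent growth of treated cells relative to untreated controls.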

UO-31 = assay: Cytotoxicity against human UO31 cells assessed as cell growth at 10^-5 M after 48 hrs by SRB assay; assay type: functional; details: UO-31, 48 h, read-out: Activity; in short: as §1
Rattus norvegicus [1] = assay: Gastrointestinal toxicity in albino rat assessed as ulcer index at 0.28 mmol/kg, po (reference value: 0.60 +/- 0.05); assay type: organism-based; details: in vivo
NCI/ADR-RES = assay: Cytotoxicity against human NCI/ADR-RES cells assessed as cell growth at 10^-5 M after 48 hrs by SRB assay; assay type: functional; details: read-out: Activity
In short: (§2)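 NCI 60-cell-line primary one-dose screen across nine tumour subpanels. Compound added at a single concentration of 10^-5 M and cultures incubated 48 h. Endpoint was sulforhodamine B protein staining read spectrophotometrically, with growth expressed as percent of untreated control cells.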

Rattus norvegicus [2] = assay: Antiinflammatory activity in albino rat assessed as inhibition of carrageenan-induced paw edema at 0.28 mmol/kg, po after 5 hrs relative to control; assay type: functional
In short: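 Adult male albino rats (120–140 g), four per group, fasted 24 h with water allowed. Test agent suspended in 0.5% w/v aqueous CMC and given orally at 0.28 mmol/kg; controls received CMC alone. After 30 min, 0.1 mL fresh 1% carrageenan in saline was injected subplantar into the right hind paw and saline into the left. Paw thickness was measured by Vernier caliper; % inhibition = [(VR−VL)control − (VR−VL)treated]/(VR−VL)control ×100. Mean ± SEM, one-way ANOVA.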

NCI-H226 = assay: Cytotoxicity against human NCI-H226 cells assessed as cell growth at 10^-5 M after 48 hrs by SRB assay; assay type: functional; details: NCI-H226, 48 h, read-out: Activity; in short: as §2
SK-MEL-2 = assay: Cytotoxicity against human SK-MEL-2 cells assessed as cell growth at 10^-5 M after 48 hrs by SRB assay; assay type: functional; details: SK-MEL-2, 48 h, read-out: Activity; in short: as §2
SK-MEL-5 = assay: Cytotoxicity against human SK-MEL-5 cells assessed as cell growth at 10^-5 M after 48 hrs by SRB assay; assay type: functional; details: SK-MEL-5, 48 h, read-out: Activity; in short: as §1
[3] = Induction of nitric oxide release in phosphate buffer at pH 7.4 at 0.1 mM after 5 hrs by Griess method in presence of 0.5 mM of N-acetylcysteine; assay type: physicochemical; details: pH 7.4, 5 h, 100 µM
In short: (§3)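 Compound in DMF diluted to final 10^-4 M in 1:1 50 mM phosphate buffer pH 7.4/MeOH with 5×10^-4 M N-acetylcysteine, 37 °C. Aliquot mixed with Griess reagent, 10 min at room temperature, A546 read. Nitrite quantified against sodium nitrite standards (10–80 nmol/mL); NO expressed as mol/mol. n = 4 reaction mixtures per compound.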

MCF7 = assay: Cytotoxicity against human MCF7 cells assessed as cell growth at 10^-5 M after 48 hrs by SRB assay; assay type: functional; details: MCF7, 48 h, read-out: Activity; in short: as §2
SNB-19 = assay: Cytotoxicity against human SNB19 cells assessed as cell growth at 10^-5 M after 48 hrs by SRB assay; assay type: functional; details: SNB-19, 48 h, read-out: Activity; in short: as §1
SF-268 = assay: Cytotoxicity against human SF268 cells assessed as cell growth at 10^-5 M after 48 hrs by SRB assay; assay type: functional; details: SF-268, 48 h, read-out: Activity; in short: as §2
CAKI-1 = assay: Cytotoxicity against human CAKI-1 cells assessed as cell growth at 10^-5 M after 48 hrs by SRB assay; assay type: functional; details: CAKI-1, 48 h, read-out: Activity; in short: as §2
LOX IMVI = assay: Cytotoxicity against human LOXIMVI cells assessed as cell growth at 10^-5 M after 48 hrs by SRB assay; assay type: functional; details: read-out: Activity; in short: as §2
OVCAR-8 = assay: Cytotoxicity against human OVCAR8 cells assessed as cell growth at 10^-5 M after 48 hrs by SRB assay; assay type: functional; details: OVCAR-8, 48 h, read-out: Activity; in short: as §2
SF-539 = assay: Cytotoxicity against human SF539 cells assessed as cell growth at 10^-5 M after 48 hrs by SRB assay; assay type: functional; details: SF-539, 48 h, read-out: Activity; in short: as §2
OVCAR-3 = assay: Cytotoxicity against human OVCAR3 cells assessed as cell growth at 10^-5 M after 48 hrs by SRB assay; assay type: functional; details: OVCAR-3, 48 h, read-out: Activity; in short: as §2
SF-295 = assay: Cytotoxicity against human SF295 cells assessed as cell growth at 10^-5 M after 48 hrs by SRB assay; assay type: functional; details: SF-295, 48 h, read-out: Activity; in short: as §2
SK-OV-3 = assay: Cytotoxicity against human SKOV3 cells assessed as cell growth at 10^-5 M after 48 hrs by SRB assay; assay type: functional; details: SK-OV-3, 48 h, read-out: Activity; in short: as §1
NCI-H522 = assay: Cytotoxicity against human NCI-H522 cells assessed as cell growth at 10^-5 M after 48 hrs by SRB assay; assay type: functional; details: NCI-H522, 48 h, read-out: Activity; in short: as §2
OVCAR-5 = assay: Cytotoxicity against human OVCAR5 cells assessed as cell growth at 10^-5 M after 48 hrs by SRB assay; assay type: functional; details: OVCAR-5, 48 h, read-out: Activity; in short: as §2
SR = assay: Cytotoxicity against human SR cells assessed as cell growth at 10^-5 M after 48 hrs by SRB assay; assay type: functional; details: read-out: Activity; in short: as §1
A549 = assay: Cytotoxicity against human A549 cells assessed as cell growth at 10^-5 M after 48 hrs by SRB assay; assay type: functional; details: A549, 48 h, read-out: Activity; in short: as §2
RPMI-8226 = assay: Cytotoxicity against human RPMI8226 cells assessed as cell growth at 10^-5 M after 48 hrs by SRB assay; assay type: functional; details: RPMI-8226, 48 h, read-out: Activity; in short: as §2
DU-145 = assay: Cytotoxicity against human DU145 cells assessed as cell growth at 10^-5 M after 48 hrs by SRB assay; assay type: functional; details: DU-145, 48 h, read-out: Activity; in short: as §2
COLO 205 = assay: Cytotoxicity against human COLO205 cells assessed as cell growth at 10^-5 M after 48 hrs by SRB assay; assay type: functional; details: COLO 205, 48 h, read-out: Activity; in short: as §2
[4] = Induction of nitric oxide release in phosphate buffer at pH 7.4 at 0.1 mM after 4 hrs by Griess method in presence of 0.5 mM of N-acetylcysteine; assay type: physicochemical; details: pH 7.4, 4 h, 100 µM; in short: as §3
UACC-257 = assay: Cytotoxicity against human UACC257 cells assessed as cell growth at 10^-5 M after 48 hrs by SRB assay; assay type: functional; details: UACC-257, 48 h, read-out: Activity; in short: as §1
RXF 393 = assay: Cytotoxicity against human RXF393 cells assessed as cell growth at 10^-5 M after 48 hrs by SRB assay; assay type: functional; details: RXF 393, 48 h, read-out: Activity; in short: as §2
U-251 = assay: Cytotoxicity against human U251 cells assessed as cell growth at 10^-5 M after 48 hrs by SRB assay; assay type: functional; details: U-251, 48 h, read-out: Activity; in short: as §1

| Structure (SMILES) | growth at 10 µM (SW-620) [%] | growth at 10 µM (UO-31) [%] | UI (Rattus norvegicus [1]) | growth at 10 µM (NCI/ADR-RES) [%] | inhibition in vivo at 280 µmol/kg (Rattus norvegicus [2]) [%] | growth at 10 µM (NCI-H226) [%] | growth at 10 µM (SK-MEL-2) [%] | growth at 10 µM (SK-MEL-5) [%] | Activity [3] [mol/mol] | growth at 10 µM (MCF7) [%] | growth at 10 µM (SNB-19) [%] | growth at 10 µM (SF-268) [%] | growth at 10 µM (CAKI-1) [%] | growth at 10 µM (LOX IMVI) [%] | growth at 10 µM (OVCAR-8) [%] | growth at 10 µM (SF-539) [%] | growth at 10 µM (OVCAR-3) [%] | growth at 10 µM (SF-295) [%] | growth at 10 µM (SK-OV-3) [%] | growth at 10 µM (NCI-H522) [%] | further results |
| --- | --- | --- | --- | --- | --- | --- | --- | --- | --- | --- | --- | --- | --- | --- | --- | --- | --- | --- | --- | --- | --- |
| COc1ccc(-c2nnc(SC/C(=N/O)c3ccccc3)n2-c2ccccc2)cc1 | 114 | 87.1 | 7.57 | 97.9 | 73 | 103 | 106 | 93.9 | 0.15 | 104 | 97.3 | 117 | 96.5 | 101 | 102 | 107 | 111 | 89.5 | 111 | 81.6 | growth at 10 µM (OVCAR-5): 109%; growth at 10 µM (SR): 75.9%; growth at 10 µM (A549): 85%; growth at 10 µM (RPMI-8226): 73.5%; growth at 10 µM (DU-145): 119%; growth at 10 µM (COLO 205): 116%; Activity [4]: 0.15 mol/mol; growth at 10 µM (UACC-257): 98%; growth at 10 µM (RXF 393): 108%; growth at 10 µM (U-251): 98.6% |
| C=CCn1c(SC/C(=N\O)c2ccccc2)nnc1-c1ccc(OC)c(OC)c1 | 104 | 77.9 | 1.82 | 93 | 69 | 103 | 100 | 101 | 0.24 | 105 | 99.5 | 105 | 90 | 88.2 | 96.8 | 95.6 | 110 | 104 | 110 | 89 | growth at 10 µM (OVCAR-5): 107%; growth at 10 µM (SR): 109%; growth at 10 µM (A549): 98.1%; growth at 10 µM (RPMI-8226): 83.7%; growth at 10 µM (DU-145): 114%; growth at 10 µM (COLO 205): 106%; Activity [4]: 0.17 mol/mol; growth at 10 µM (UACC-257): 102%; growth at 10 µM (RXF 393): 117%; growth at 10 µM (U-251): 94.2% |
| O/N=C(/CSc1nnc(-c2ccccc2)n1-c1ccccc1)c1ccccc1 | 98.8 | 77.4 | 2.53 | 100 | 75 | 95.6 | 101 | 89.2 | 0.15 | 129 | 84.8 | 104 | 85.4 | 104 | 93.2 | 120 | 92.3 | 88 | 103 | 98.5 | growth at 10 µM (OVCAR-5): 125%; growth at 10 µM (SR): 92.8%; growth at 10 µM (A549): 88.6%; growth at 10 µM (RPMI-8226): 85.6%; growth at 10 µM (DU-145): 99.2%; growth at 10 µM (COLO 205): 107%; Activity [4]: 0.13 mol/mol; growth at 10 µM (UACC-257): 87.6%; growth at 10 µM (RXF 393): 108%; growth at 10 µM (U-251): 82.3% |
